Data from ChEMBL document CHEMBL1142796 (Bioorg Med Chem Lett, 2005).
pEC50, pKi: −log10 of the molar value.

Assays:
[1] = biological target: T1, Neuronal acetylcholine receptor subunit alpha-7 (Rattus norvegicus, UniProt Q05941); test: Effective concentration against rat alpha7 nicotinic acetylcholine receptor
Method in brief: (§1)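 Rat α7 expressed in Xenopus oocytes, two-electrode voltage clamp at −60 mV, perfused at 2 ml/min. Controls were 300 μM ACh applied for 12 s with 181 s washout, given as two controls, then drug, then a control. Net-charge responses were normalized to the preceding ACh control and rescaled to the ACh maximum.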

[2] = biological target: Neuronal acetylcholine receptor subunit alpha-7 (Rattus norvegicus) (UniProt Q05941); test: Maximal response against rat alpha-7 nicotinic acetylcholine receptor; method in brief: as §1
Chain of Neuronal acetylcholine receptor subunit alpha-7 (Rattus norvegicus) (Q05941 whole entry): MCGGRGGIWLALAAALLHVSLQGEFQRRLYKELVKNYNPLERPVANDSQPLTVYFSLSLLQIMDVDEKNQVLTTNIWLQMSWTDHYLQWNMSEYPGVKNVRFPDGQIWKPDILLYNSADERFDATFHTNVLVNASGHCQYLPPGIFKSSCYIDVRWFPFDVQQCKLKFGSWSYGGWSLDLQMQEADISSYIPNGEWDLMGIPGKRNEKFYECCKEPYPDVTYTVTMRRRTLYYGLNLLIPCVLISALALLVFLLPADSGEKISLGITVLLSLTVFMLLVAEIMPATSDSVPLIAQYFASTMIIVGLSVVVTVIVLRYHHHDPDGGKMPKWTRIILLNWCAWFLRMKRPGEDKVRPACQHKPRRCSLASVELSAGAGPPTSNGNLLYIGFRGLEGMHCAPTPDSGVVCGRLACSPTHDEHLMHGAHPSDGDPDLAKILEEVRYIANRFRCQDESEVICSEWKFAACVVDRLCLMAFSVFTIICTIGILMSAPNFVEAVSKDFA

[3] = biological target: T2, Neuronal acetylcholine receptor; alpha4/beta2 (Rattus norvegicus, UniProt P09483+P12390); test: Inhibition of [3H]nicotine binding to alpha4-beta2 nicotinic acetylcholine receptor of rat brain membrane
T2 sequence (P09483 whole entry): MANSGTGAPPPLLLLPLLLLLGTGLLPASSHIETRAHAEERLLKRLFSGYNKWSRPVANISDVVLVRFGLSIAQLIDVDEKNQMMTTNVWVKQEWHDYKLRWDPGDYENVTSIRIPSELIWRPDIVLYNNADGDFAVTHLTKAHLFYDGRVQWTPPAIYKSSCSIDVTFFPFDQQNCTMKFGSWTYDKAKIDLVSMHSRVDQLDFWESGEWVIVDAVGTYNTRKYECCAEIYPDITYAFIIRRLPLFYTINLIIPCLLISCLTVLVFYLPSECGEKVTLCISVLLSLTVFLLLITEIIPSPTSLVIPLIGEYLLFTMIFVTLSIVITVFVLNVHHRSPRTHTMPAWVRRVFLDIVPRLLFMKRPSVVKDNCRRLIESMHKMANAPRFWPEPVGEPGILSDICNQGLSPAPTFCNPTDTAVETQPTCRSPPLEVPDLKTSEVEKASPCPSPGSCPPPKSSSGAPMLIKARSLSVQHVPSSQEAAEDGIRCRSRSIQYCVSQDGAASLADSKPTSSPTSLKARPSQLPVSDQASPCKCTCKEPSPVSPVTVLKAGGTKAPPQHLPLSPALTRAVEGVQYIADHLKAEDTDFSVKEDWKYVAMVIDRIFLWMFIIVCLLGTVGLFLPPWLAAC
T2 sequence (P12390 whole entry): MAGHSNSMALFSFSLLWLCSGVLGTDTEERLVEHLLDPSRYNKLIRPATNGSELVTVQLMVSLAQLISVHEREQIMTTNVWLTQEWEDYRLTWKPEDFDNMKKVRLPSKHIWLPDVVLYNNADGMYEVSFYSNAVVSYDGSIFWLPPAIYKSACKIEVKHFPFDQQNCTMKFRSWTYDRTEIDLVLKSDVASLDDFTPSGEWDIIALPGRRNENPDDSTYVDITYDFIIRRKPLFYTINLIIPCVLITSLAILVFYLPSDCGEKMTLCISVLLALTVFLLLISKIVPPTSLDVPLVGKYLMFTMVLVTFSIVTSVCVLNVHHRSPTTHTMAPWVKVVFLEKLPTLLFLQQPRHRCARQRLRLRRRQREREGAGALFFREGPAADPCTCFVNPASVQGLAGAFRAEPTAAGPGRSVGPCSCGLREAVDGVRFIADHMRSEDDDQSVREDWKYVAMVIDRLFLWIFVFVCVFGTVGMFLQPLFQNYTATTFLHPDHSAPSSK

[4] = biological target: Neuronal acetylcholine receptor; alpha3/beta4 (Rattus norvegicus) (UniProt P04757+P12392); test: Maximal response against rat alpha3-beta4 nicotinic acetylcholine receptor; assay type: protein-complex assay
Method in brief: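 Rat α3β4 expressed in Xenopus oocytes, two-electrode voltage clamp at −60 mV, perfused at 4 ml/min. Controls were 100 μM ACh applied for 8 s with 241 s washout, given as two controls, then drug, then a control. Peak current was normalized to the preceding ACh control and rescaled to the ACh maximum.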

[5] = biological target: Neuronal acetylcholine receptor; alpha4/beta2 (Rattus norvegicus) (UniProt P09483+P12390); test: Maximal response against rat alpha4-beta2 nicotinic acetylcholine receptor; assay type: protein-complex assay
Method in brief: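 Rat α4β2 expressed in Xenopus oocytes, two-electrode voltage clamp at −60 mV, perfused at 4 ml/min. Controls were 10 μM ACh applied for 8 s with 241 s washout, given as two controls, then drug, then a control. Peak current was normalized to the preceding ACh control and rescaled to the ACh maximum.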

[6] = biological target: T1, Neuronal acetylcholine receptor subunit alpha-7; test: Inhibition of [3H]MLA binding to rat alpha7 nicotinic acetylcholine receptor
[7] = biological target: T1, Neuronal acetylcholine receptor subunit alpha-7; test: Effective concentration against rat alpha-7 nicotinic acetylcholine receptor
Method in brief: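 Rat α7 expressed in Xenopus oocytes, two-electrode voltage clamp at −60 mV, perfused at 2 ml/min. Net-charge responses were normalized to the preceding ACh control and rescaled to the ACh maximum.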

[8] = biological target: Neuronal acetylcholine receptor; alpha3/beta4 (Rattus norvegicus, UniProt P04757+P12392); test: Effective concentration against rat alpha3-beta4 nicotinic acetylcholine receptor; assay type: protein-complex assay
Chain of Neuronal acetylcholine receptor; alpha3/beta4 (P04757 whole entry, the tested form may be a part): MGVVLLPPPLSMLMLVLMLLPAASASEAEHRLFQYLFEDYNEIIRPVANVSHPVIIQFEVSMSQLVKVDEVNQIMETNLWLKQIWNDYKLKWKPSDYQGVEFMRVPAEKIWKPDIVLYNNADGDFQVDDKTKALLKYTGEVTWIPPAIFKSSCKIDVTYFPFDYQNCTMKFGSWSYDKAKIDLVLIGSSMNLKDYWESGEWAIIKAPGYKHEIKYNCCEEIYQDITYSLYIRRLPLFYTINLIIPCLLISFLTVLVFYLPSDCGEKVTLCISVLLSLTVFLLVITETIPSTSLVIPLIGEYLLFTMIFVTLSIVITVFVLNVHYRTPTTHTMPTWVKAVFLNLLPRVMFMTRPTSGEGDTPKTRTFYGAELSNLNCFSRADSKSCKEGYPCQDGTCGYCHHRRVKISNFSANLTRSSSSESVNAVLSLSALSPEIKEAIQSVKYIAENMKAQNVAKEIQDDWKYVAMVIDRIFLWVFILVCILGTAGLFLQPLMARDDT
Chain of Neuronal acetylcholine receptor; alpha3/beta4 (P12392 whole entry, the tested form may be a part): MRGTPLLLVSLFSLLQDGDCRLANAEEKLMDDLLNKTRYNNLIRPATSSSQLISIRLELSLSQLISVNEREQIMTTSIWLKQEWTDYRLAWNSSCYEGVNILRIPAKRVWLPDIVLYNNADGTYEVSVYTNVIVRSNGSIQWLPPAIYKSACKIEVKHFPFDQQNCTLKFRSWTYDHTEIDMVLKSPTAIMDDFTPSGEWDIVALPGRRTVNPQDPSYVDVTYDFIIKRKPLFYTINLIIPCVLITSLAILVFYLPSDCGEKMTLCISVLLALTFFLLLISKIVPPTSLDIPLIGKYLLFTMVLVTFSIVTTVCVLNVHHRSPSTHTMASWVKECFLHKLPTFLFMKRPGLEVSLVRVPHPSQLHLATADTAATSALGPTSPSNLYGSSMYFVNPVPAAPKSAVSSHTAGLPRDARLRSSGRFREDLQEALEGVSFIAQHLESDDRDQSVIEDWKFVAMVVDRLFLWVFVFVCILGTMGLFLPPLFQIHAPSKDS
Method in brief: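 Rat α3β4 expressed in Xenopus oocytes, two-electrode voltage clamp at −60 mV, perfused at 4 ml/min. Peak current was normalized to the preceding ACh control and rescaled to the ACh maximum.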

[9] = biological target: T2, Neuronal acetylcholine receptor; alpha4/beta2; test: Effective concentration against rat alpha4-beta2 nicotinic acetylcholine receptor; assay type: protein-complex assay
Method in brief: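 Rat α4β2 expressed in Xenopus oocytes, two-electrode voltage clamp at −60 mV, perfused at 4 ml/min. Peak current was normalized to the preceding ACh control and rescaled to the ACh maximum.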

[10] = biological target: T1, Neuronal acetylcholine receptor subunit alpha-7; test: Inhibition of [3H]-MLA binding to alpha-7 nicotinic acetylcholine receptor of rat brain membrane

T1 sequence (Q05941 whole entry, the tested form may be a part): as the sequence (Q05941 whole entry) above

SMILES	pEC50 [1]	Imax [2]	pKi [3]	Imax [4]	Imax [5]	pKi [6]	pEC50 [7]	pEC50 [8]	pEC50 [9]	pKi [10]
CN1CC[C@@H]2CCc3ccncc3[C@@H]21	4.36	0.11	6.40	–	–	–	–	–	–	–
CN1CCC[C@H]1c1cccnc1	–	0.6	–	0.69	0.17	–	–	–	–	–
CN1CC[C@@H]2CCc3cc[n+]([BH2-]C#N)cc3[C@@H]21	–	0.26	6.22	–	–	5.62	4.70	–	–	–
CN1CCC[C@H]1c1ccc[n+]([BH2-]C#N)c1	–	0.15	7.39	0.06	0.05	–	4.68	4.55	3.82	4.82
CN1CC[C@H]2CCc3ncccc3[C@H]21	–	–	4.91	–	–	–	–	–	–	–
